Source: ChEMBL document CHEMBL1125834, “Synthesis and antirhinovirus activity of 8-substituted analogues of 6-(dimethylamino)-9-(4-methylbenzyl)-2-(trifluoromethyl)-9H-purine” (J Med Chem, 1991)

Tested on: rhinovirus A1B
Assay: Compound at 40 uM was tested for its percentage inhibitory concentration against rhinovirus 1B through plaque-inhibition assay at 50 ug/disk using monolayers of M-HeLa cells
Format: functional, rhinovirus type 1b
Conditions: not given

Point of comparison: Cc1ccc(Cn2c(S(C)(=O)=O)nc3c(N(C)C)nc(C(F)(F)F)nc32)cc1, Inhibition 37%. Against it:
- Cc1ccc(Cn2c(NCc3ccccc3)nc3c(N(C)C)nc(C(F)(F)F)nc32)cc1 — lower, 20%
- CC(=O)Nc1nc2c(N(C)C)nc(C(F)(F)F)nc2n1Cc1ccc(C)cc1 — lower, 22%
- Cc1ccc(Cn2c([S+](C)[O-])nc3c(N(C)C)nc(C(F)(F)F)nc32)cc1 (stereo not given) — lower, 27%
- Cc1ccc(Cn2c(O)nc3c(N(C)C)nc(C(F)(F)F)nc32)cc1 — lower, 25%

Tested on: rhinovirus A1B
Assay: (§1) Compound was tested for its inhibitory concentration against rhinovirus 1B through plaque-inhibition assay at 50 ug/disk using monolayers of M-HeLa cells
Format: functional, organism-based, rhinovirus type 1b
Conditions: Rhinovirus A
Procedure, shortened: (§2)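 The 50% inhibitory concentration against rhinovirus serotype 1B was measured in M-HeLa cells, with plaque-reduction run as described previously. 4',6-Dichloroflavan was run alongside as the reference.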

Point of comparison: Cc1ccc(Cn2c(N)nc3c(N(C)C)nc(C(F)(F)F)nc32)cc1, IC50 360 nM. Against it:
- Cc1ccc(Cn2cnc3c(N(C)C)nc(C(F)(F)F)nc32)cc1 — 12-fold lower, 30 nM
- Cc1ccc(Cn2c(=O)n(C)c3c(N(C)C)nc(C(F)(F)F)nc32)cc1 — 42-fold higher, 15000 nM
- Cc1ccc(Cn2c(Br)nc3c(N(C)C)nc(C(F)(F)F)nc32)cc1 — 3.9-fold higher, 1400 nM
- Cc1ccc(Cn2c(S)nc3c(N(C)C)nc(C(F)(F)F)nc32)cc1 — 56-fold higher, 20000 nM
- Cc1ccc(Cn2c(NCCO)nc3c(N(C)C)nc(C(F)(F)F)nc32)cc1 — 24-fold higher, 8600 nM
- CNc1nc2c(N(C)C)nc(C(F)(F)F)nc2n1Cc1ccc(C)cc1 — 8.1-fold higher, 2900 nM

Tested on: rhinovirus A1B
Assay: Compound was tested for its percentage inhibitory concentration through plaque-inhibition assay at 50 microg per disk using monolayers of M-HeLa cells.
Format: functional, rhinovirus type 1b
Conditions: Rhinovirus A

Cc1ccc(Cn2c(SCc3ccccc3)nc3c(N(C)C)nc(C(F)(F)F)nc32)cc1 showed an inhibition at 50 µg/disc of 25%.

Tested on: rhinovirus A1B
Assay: Compound at 8 uM was tested for its percentage inhibitory concentration against rhinovirus 1B through plaque-inhibition assay at 50 ug/disk using monolayers of M-HeLa cells
Format: functional, rhinovirus type 1b
Conditions: not given

With Cc1ccc(Cn2c(N(C)C)nc3c(N(C)C)nc(C(F)(F)F)nc32)cc1 the Inhibition was 40%.

Tested on: rhinovirus A1B
Assay: as §1
Format: functional, rhinovirus type 1b
Conditions: Rhinovirus A
Procedure, shortened: as §2

CSc1nc2c(N(C)C)nc(C(F)(F)F)nc2n1Cc1ccc(C)cc1 was tested, and the inhibition at 50 µg/disc was 15%.
